≈ marks a conversion by molar mass, not a printed value. Where “and” joins values, the source holds several entries; their conditions need not be identical. Equal values may be shown once.
Assays:
Enterobacter cloacae [1] = assay: Reversal of antibacterial activity by the compound, expressed as agar disc zone size with LL-DAP (0.38 ug/disc); No zone; assay type: functional, organism-based
Salmonella enteritidis = assay: Compound was tested in vitro for antibacterial activity against Salmonella enteritidis E497 strain.; conditions: Salmonella enterica
Enterobacter cloacae [2] = assay: Reversal of antibacterial activity by the compound, expressed as agar disc zone size with L-Ala-LL-DAP (6.5 ug/disc); assay type: functional
Enterobacter cloacae [3] = assay: Reversal of antibacterial activity by the compound, expressed as agar disc zone size with LL-DAP (0.19 ug/disc); assay type: functional
Providencia rettgeri = assay: Compound was tested in vitro for antibacterial activity against Providencia rettgeri AAB-137 strain.; assay type: functional
How it was run: (§1)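 Inocula grown on agar slants or in liquid M9 or Davis-Mingoli minimal medium for 7–16 h at 37 °C. Peptides dissolved in 50 mM potassium phosphate, pH 7.4, serially diluted 2- or 10-fold in the same buffer, filter-sterilized.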

[4] = Compound was tested in vitro for antibacterial activity against Citrobacter sp 2404 strain.; assay type: functional; how it was run: as §1
Klebsiella pneumoniae = assay: Compound was tested in vitro for antibacterial activity against Klebsiella pneumoniae 4200 strain.; assay type: functional; how it was run: as §1
Enterobacter cloacae [5] = assay: Reversal of antibacterial activity by the compound, expressed as agar disc zone size with L-Ala-LL-DAP (26 ug/disc); No zone; assay type: functional, organism-based
Escherichia coli = assay: Compound was tested in vitro for antibacterial activity against Escherichia coli CB64 strain; assay type: functional; how it was run: as §1
Enterobacter cloacae [6] = assay: Reversal of antibacterial activity by the compound, expressed as agar disc zone size with LL-DAP (0.0 ug/disc); assay type: functional
Enterobacter cloacae [7] = assay: Reversal of antibacterial activity by the compound, expressed as agar disc zone size with LL-DAP (0.76 ug/disc); No zone; assay type: functional, organism-based
Enterobacter cloacae [8] = assay: Compound was tested in vitro for antibacterial activity against Enterobacter cloacae P99 strain; assay type: functional; how it was run: as §1
Serratia marcescens = assay: Compound was tested in vitro for antibacterial activity against Serratia marcescens ATCC 13880 strain; assay type: functional; how it was run: as §1
Enterobacter cloacae [9] = assay: Reversal of antibacterial activity by the compound, expressed as agar disc zone size with L-Ala-LL-DAP (0.0 ug/disc); assay type: functional
Pseudomonas aeruginosa = assay: Compound was tested in vitro for antibacterial activity against Pseudomonas aeruginosa 647 strain.; assay type: functional
How it was run: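 Broth microdilution MIC. Inocula were pre-grown on agar slants or in M9 or Davis-Mingoli minimal medium for 7–16 h at 37 °C. Peptides were dissolved in 50 mM potassium phosphate, pH 7.4, serially diluted 2- or 10-fold, and filter-sterilised. Wells held 10^5 cfu/mL in M-9 broth with thiamine and lysine, read after 16 h at 37 °C.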

Row | Structure (SMILES) | MIC (Salmonella enteritidis) [µg/mL] | MIC (Providencia rettgeri) [µg/mL] | MIC [4] [µg/mL] | MIC (Klebsiella pneumoniae) [µg/mL] | MIC (Escherichia coli) [µg/mL] | MIC (Enterobacter cloacae [8]) [µg/mL] | MIC (Serratia marcescens) [µg/mL] | MIC (Pseudomonas aeruginosa) [µg/mL] | Zone size (Enterobacter cloacae [1]) | Zone size (Enterobacter cloacae [2]) | Zone size (Enterobacter cloacae [3]) | Zone size (Enterobacter cloacae [5]) | Zone size (Enterobacter cloacae [6]) [mm] | Zone size (Enterobacter cloacae [7]) | Zone size (Enterobacter cloacae [9]) [mm]
1 | O=C(O)CCCC[C@H](NC(=O)[C@@H]1CCCN1)C(=O)O | > 1000 | 250 (≈ 918 µM) | 250 (≈ 918 µM) | 63 (≈ 231 µM) | 500 (≈ 1840 µM) | 250 (≈ 918 µM) | > 1000 |  |  |  |  |  |  |  | 
2 | CC(N)C(=O)NCCP(=O)(O)O (centres undefined) [ALAFOSALIN] | 50 (≈ 255 µM) | > 100 | 25 (≈ 127 µM) | 1.6 (≈ 8.16 µM) | < 0.1 | 100 (≈ 510 µM) | 1.6 (≈ 8.16 µM) | > 100 |  |  |  |  |  |  | 
3 | N[C@@H](CCCCC(=O)O)C(=O)N1CCC[C@H]1C(=O)O | > 1000 | 4 (≈ 14.7 µM) | > 1000 | 16 (≈ 58.8 µM) | > 1000 | 8 (≈ 29.4 µM) | > 1000 |  |  |  |  |  |  |  | 
4 | NC(CCCCC(=O)O)C(=O)O (centres undefined) | > 1000 |  | > 1000 | 500 (≈ 2850 µM) | > 1000 | > 1000 | > 1000 | > 1000 |  |  |  |  |  |  | 

The next lines start with results.

Row | MIC (Salmonella enteritidis) [µg/mL] | MIC (Providencia rettgeri) [µg/mL] | MIC [4] [µg/mL] | MIC (Klebsiella pneumoniae) [µg/mL] | MIC (Escherichia coli) [µg/mL] | MIC (Enterobacter cloacae [8]) [µg/mL] | MIC (Serratia marcescens) [µg/mL] | MIC (Pseudomonas aeruginosa) [µg/mL] | Structure (SMILES) | Zone size (Enterobacter cloacae [1]) | Zone size (Enterobacter cloacae [2]) | Zone size (Enterobacter cloacae [3]) | Zone size (Enterobacter cloacae [5]) | Zone size (Enterobacter cloacae [6]) [mm] | Zone size (Enterobacter cloacae [7]) | Zone size (Enterobacter cloacae [9]) [mm]
5 | 2 (≈ 6.3 µM) | 125 (≈ 394 µM) | 250 (≈ 788 µM) | 1000 (≈ 3150 µM) | 31 (≈ 97.7 µM) | 63 (≈ 199 µM) | 16 (≈ 50.4 µM) |  | C[C@H](N)C(=O)N[C@@H](C)C(=O)N[C@@H](CCCCC(=O)O)C(=O)O | No zone | 9 mm and 15 mm | 17 mm and 21 mm | No zone | 25 | No zone | 25
6 | 8 (≈ 32.5 µM) | < 1 | 2 (≈ 8.12 µM) | 8 (≈ 32.5 µM) | 2 (≈ 8.12 µM) | 4 (≈ 16.2 µM) | 2 (≈ 8.12 µM) | > 1000 | C[C@H](NC(=O)[C@@H](N)CCCCC(=O)O)C(=O)O |  |  |  |  |  |  | 
7 | 16 (≈ 65 µM) | 4 (≈ 16.2 µM) | 8 (≈ 32.5 µM) | 16 (≈ 65 µM) | 16 (≈ 65 µM) | 4 (≈ 16.2 µM) | 8 (≈ 32.5 µM) | 1000 (≈ 4060 µM) | C[C@H](N)C(=O)N[C@@H](CCCCC(=O)O)C(=O)O |  |  |  |  |  |  | 
